Source: ChEMBL document CHEMBL1122573, “Novel N-hydroxyguanidine derivatives as anticancer and antiviral agents” (J Med Chem, 1984)
pIC50: −log10 of the molar value. Values after ≈ are worked out from the molar mass of the structure shown.

Assays:
L1210 [1] = experiment: Activity against cultured L1210 leukemic cells was determined in vitro, after 48 hr of incubation. Compound dose that causes 50 % inhibition was reported; assay type: functional; settings: Mus musculus, L1210, 48 h; read-out: ID50 (the source's name)
In short: (§1)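 L1210 cells in RPMI with 10% fetal calf serum, amino acids, vitamins and penicillin-streptomycin, seeded at 4.0–6.0 × 10^4 cells/mL in duplicate per concentration. At least six concentrations in 1:5 dilutions; 24–48 h humidified incubation under 5% CO2. Cells were counted with a Coulter counter, with untreated and Me2SO controls. ID values were derived by a previously described method.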

Gallus gallus [2] = species on record: Gallus gallus; experiment: Compound dose that inhibits transformation of chick embryo fibroblasts by Rous sarcoma virus, after 15 hr of incubation was determined in vitro. Compound dose that causes 50 % inhibition was reported.; assay type: functional; settings: read-out: ID50 (the source's name)
In short: (§2)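 Focus-formation assay with Rous sarcoma virus Schmidt-Ruppin subgroup D on confluent secondary chicken fibroblast monolayers (5 × 10^5 cells/plate). Compounds in DMSO (final <1%) were serially diluted from 10^-2 to 10^-5 M solutions before addition. Infection was ~150–200 focus-forming units per dish for 15 h at 37 °C. A 0.9% agar overlay held the same compound dilutions and was re-fed at day 3. Foci were scored 7–10 days post-infection, with virus-only and drug-only controls.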

L1210 [3] = experiment: Activity against cultured L1210 leukemic cells was determined in vitro, after 48 hr of incubation. Compound dose that causes 84 % inhibition was reported; assay type: functional, Mus musculus; in short: as §1
Gallus gallus [4] = species on record: Gallus gallus; experiment: Compound dose that inhibits transformation of chick embryo fibroblasts by Rous sarcoma virus, after 15 hr of incubation was determined in vitro. Compound dose that causes 84 % inhibition was reported.; assay type: functional; in short: as §2
Gallus gallus [5] = species on record: Gallus gallus; experiment: Compound dose that inhibits transformation of chick embryo fibroblasts by Rous sarcoma virus, after 15 hr of incubation was determined in vitro. Compound dose that causes 16 % inhibition was reported.; assay type: functional; in short: as §2
L1210 [6] = experiment: Activity against cultured L1210 leukemic cells was determined in vitro, after 48 h of incubation. Compound dose that causes 16 % inhibition was reported; assay type: functional, Mus musculus; in short: as §1
[7] = Compound dose that causes lethality by 50 %, was tested in mice; assay type: ADME, organism-based; settings: mouse, in vivo
In short: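 C57 Bl/6J mice, six per dose level. Drug was ground with an equal weight of acacia and suspended in saline, then dosed intraperitoneally by body weight.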

[8] = test system: Moloney murine sarcoma virus; experiment: Compound was tested for 50% inhibitory dose against Moloney sarcoma virus; assay type: functional; settings: read-out: ID50 (the source's name)

| Structure (SMILES) | pIC50 (L1210 [1]) | pIC50 (Gallus gallus [2]) | ID84 (L1210 [3]) [µM] | ID84 (Gallus gallus [4]) [µM] | ID16 (Gallus gallus [5]) [µM] | ID16 (L1210 [6]) [µM] | LD50 [7] [mg/kg] | IC50 [8] [µg/mL] |
| --- | --- | --- | --- | --- | --- | --- | --- | --- |
| N=C(NN)NO | 3.90 | 3.71 | 311 | 2438 | 15.63 | 57.1 | – | – |
| NC(/N=N/c1c(O)[nH]c2ccc(F)cc12)=N\O | 4.32 | 4.74 | 132 | 62.25 | 5.36 | 17.8 | – | – |
| N/C(=N\O)N/N=C/c1cccc(C(F)(F)F)c1 | 4.82 | 4.74 | 96.4 | 40.61 | 8.19 | 2.35 | – | – |
| N/C(=N\O)N/N=C/c1cccs1 | 4.47 | 4.93 | 143 | 38.04 | 3.64 | 81.7 | – | – |
| N/C(=N\O)N/N=C/c1cccc(I)c1 | 4.90 | 5.46 | 38.5 | 13.33 | 0.9 | 4.07 | 190 | – |
| N/C(=N/N=C/c1ccccn1)NO | 4.96 | 5.56 | 27 | 7.55 | 1.01 | 4.4 | 315 | – |
| Cc1cccc(/C=N/N=C(\N)NO)n1 | 4.38 | 3.94 | 89.6 | 361.3 | 36 | 19.76 | – | – |
| Cc1ccsc1/C=N/N=C(/N)NO | 4.48 | 4.73 | 65.3 | 57.9 | 5.89 | 16.89 | – | – |
| N=C(N)NO.O=S(=O)(O)O [HYDROXYGUANIDINE SULFATE] | 4.23 | 3.43 | 370 | 725.8 | 192.7 | 95.8 | – | – |
| N/C(=N\O)N/N=C/C1CCCCC1 | 4.67 | 4.63 | 48.4 | 60.4 | 9.11 | 9.34 | – | – |
| COc1cccc(/C=N/NC(=N)NO)c1 | 4.80 | 4.75 | 60.9 | 44.06 | 7.15 | 4.2 | – | – |
| CCCCCCOc1cccc(/C=N/N=C(\N)NO)c1 | 5.11 | 5.10 | 20.6 | 54.56 | 1.18 | 2.96 | – | – |
| N=C(N)NO [HYDROXYGUANIDINE] | – | – | – | – | – | – | – | 2 (≈ 26.6 µM) |
| CCCCOc1cccc(/C=N/N=C(\N)NO)c1 | 5.07 | 4.99 | 24.3 | 38.96 | 2.66 | 3 | – | – |
| NC(=O)NO [HYDROXYUREA] | 4.22 | – | 181 | – | – | 1.99 | – | – |
